CHRM4 antagonist: human M4 muscarinic receptor antagonists, primary screen, CHO cells, Fluo-8 calcium fluorescence; Muscarinic acetylcholine receptor M4 (Homo sapiens), P08173; CHO-hM4 cells, ACh EC80; inhibition, % at 3 µM; 0.73% of 360,000 active; AID 624125, 2012;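 active = inhibition above its plate's cutoff, the mean inhibition of sample wells plus 3 SD, cut at about 27% in these data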;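 note: 0% = acetylcholine EC80 with DMSO and 100% = DMSO without agonist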
Target sequence (P08173 whole entry, looked up): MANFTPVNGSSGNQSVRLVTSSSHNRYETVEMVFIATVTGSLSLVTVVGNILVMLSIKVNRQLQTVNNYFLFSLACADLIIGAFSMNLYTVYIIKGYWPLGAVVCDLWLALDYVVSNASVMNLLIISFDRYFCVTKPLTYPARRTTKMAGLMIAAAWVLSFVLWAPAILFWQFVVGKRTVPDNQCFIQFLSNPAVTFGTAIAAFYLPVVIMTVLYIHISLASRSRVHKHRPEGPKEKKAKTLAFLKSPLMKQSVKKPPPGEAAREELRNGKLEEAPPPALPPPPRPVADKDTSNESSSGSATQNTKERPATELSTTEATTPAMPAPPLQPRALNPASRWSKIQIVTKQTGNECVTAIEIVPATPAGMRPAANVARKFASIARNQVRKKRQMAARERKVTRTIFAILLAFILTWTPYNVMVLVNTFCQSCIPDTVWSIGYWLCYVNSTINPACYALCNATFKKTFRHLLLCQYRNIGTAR
TAAR1 ag: human TAAR1 agonists, primary screen, Fluo-8 calcium fluorescence, CHO RD-HGA16 cells; AID 624467, 2012; Trace amine-associated receptor 1 (Homo sapiens), Q96RJ0; 0.99% of 360,000 active; activation, % at 3 µM; vehicle wells 0%, saturating PEA agonist 100%;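 active = activation above the mean activation of all test compounds in the run plus 3 SD, cut at about 38% in these data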
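test system = CHO RD-HGA16 cells carrying human TAAR1 plus Gα16 | schedule = 17-24 h seeding, 75 min 37 °C dye, 30 min RT | compound dosing = 3 µM single concentration | control set = DMSO and PEA EC100 | replicates = n 1 | signal = Fluo-8 fluorescence, 5 s baseline then 140 s kinetic read | measure = percent activation vs PEA EC100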
M4 PAM: human M4 muscarinic receptor positive allosteric modulators, primary screen, CHO-K1 cells, Fluo-8 calcium fluorescence; AID 624126, 2012; Muscarinic acetylcholine receptor M4 (Homo sapiens), P08173; activation, % at 3 µM; 0.4% of 360,000 active; CHO-K1 hM4/Gqi5, ACh EC20; 0% = ACh EC20, 100% = maximal ACh;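 active = activation above its plate's cutoff, the mean activation of sample wells plus 3 SD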
TAAR1 antag: human TAAR1 antagonists, primary screen, Fluo-8 calcium fluorescence, CHO RD-HGA16 cells; Trace amine-associated receptor 1 (Homo sapiens), Q96RJ0; antagonist; inhibition, % at 3 µM; 1.5% of 360,000 active; AID 624466, 2012;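 active = inhibition above a per-plate cutoff, the mean inhibition of test compounds on that plate plus 3 SD, cut at about 49% in these data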;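 note: 0% = DMSO plus EC80 beta-PEA response and 100% = DMSO alone without agonist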
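Assay system: RD-HGA16 CHO cells with stable hTAAR1 and Gα16 / Reagent: EC80 β-phenethylamine stimulus / Doses: 3 µM, single point / Timing: dye loading 75 min at 37 °C, then 30 min room temperature / Measured by: Fluo-8 intracellular calcium dye fluorescence, real-time kinetic reads / Controls: vehicle wells and EC80 agonist wells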
M4 ag: human M4 muscarinic receptor agonists, primary screen, CHO-K1 cells, Fluo-8 calcium fluorescence. AID 624127, 2012. activation, % at 3 µM. CHO-K1 hM4/Gqi5; vehicle 0%, full acetylcholine response 100%. 0.14% of 360,000 active. Muscarinic acetylcholine receptor M4 (Homo sapiens), P08173;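 active = activation above the run mean over all test wells plus 3 SD, cut at about 32% in these data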;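 note: peak over basal fluorescence ratio per well then scaled between controls; 0% = DMSO wells and 100% = acetylcholine at EC100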
* hit, by the source's call; . = no result shown. In the library only some 3% were active in any assay of this set; here they are far more common.

SMILES | CHRM4 antagonist | TAAR1 ag | M4 PAM | TAAR1 antag | M4 ag
CC(=O)c1ccc(N2CCN(C(=O)/C=C/c3ccc(S(=O)(=O)NCc4ccco4)cc3)CC2)cc1 | 38* | 15 | -28 | 16 | 21
O=c1[nH][nH]c2c1[C@H](c1ccc(F)cc1)O[C@H](CCc1ccccc1)C2 | 1 | 2 | 15 | -6 | 2
Cc1ccc(-n2cccn2)cc1 | -3 | 0 | 1 | -3 | 1
CC[C@]12C(=O)N(C)C[C@H]([C@@H]3C(=O)N(C)C(=O)[C@@H]31)N2C(=O)c1ccccc1 | -10 | 16 | 8 | 24 | 2
CCCN(CCO)CCCc1ccccc1 | 7 | 3 | 6 | 8 | 1
O=C(Cc1ccccc1)Nc1ccc(N2CCOCC2)cc1 | 5 | 4 | 6 | 8 | 2
O=C1C=CC2(C=C1)O[C@H](Cc1ccccc1)[C@@H](Cc1ccccc1)O2 | 62* | 7 | -7 | 10 | 2
CC(C)(C)NS(=O)(=O)c1ccc(NC(=O)Cc2ccccc2[N+](=O)[O-])cc1 | -5 | 11 | 20* | 13 | 9
COc1nc(NCCO)nc(Nc2ccc([N+](=O)[O-])cc2)n1 | -2 | -1 | 25* | -4 | 2
O=C(NC(c1ccc(F)cc1)c1ccc2ccccc2n1)C1CCN(Cc2cccc(C(F)(F)F)c2)CC1 (configuration not stated) | -8 | -1 | 0 | 3 | 0
COc1cc(CCc2ccccc2)c(C(=O)O)c(O)c1CC=C(C)C | -11 | -3 | 2 | 26 | 4
Cc1[nH]c2c(C)cccc2c1CCNC(=O)c1ccc2c(c1[N+](=O)[O-])C(=O)c1ccccc1C2=O | 29* | 4 | -10 | 20 | 2
C[C@H](CO)N1C[C@H](C)[C@@H](CN(C)C(=O)Nc2ccccc2)Oc2c(NC(=O)Nc3ccc(C(F)(F)F)cc3)cccc2C1=O | 13 | 13 | -6 | 49* | 17
Cc1ccc(NS(=O)(=O)c2cc(Br)cnc2N)cc1C | 97* | -1 | -15 | -7 | 3
O=S(=O)(c1ccccc1)N1N=C(c2cccs2)CC1c1ccc(Br)cc1 (configuration not stated) | -8 | -1 | 21* | 18 | 0
CC(C)CC(C(=O)NC1CCCCC1)N(Cc1cccs1)C(=O)c1snc(C(N)=O)c1N (configuration not stated) | -3 | 9 | -12 | 43 | 9
COc1ccc(CN2C[C@@H](CO)O[C@@H](n3cnc4c(N5CCCC5)ncnc43)C2)cc1 | -23 | 0 | 17* | 3 | 2
CSc1ccccc1C(=O)OCC(=O)NC1CC1 | -11 | 4 | 3 | -16 | 1
Oc1c(N=Nc2ccccn2)ccc2ccccc12 | 35* | 15 | 0 | 42 | 1
Cc1ccc(O)c(C(=O)c2cc(C#N)c(=O)n(Cc3ccccc3)c2)c1 | 12 | 5 | -7 | -1 | 5
CCNC(=S)N/N=C/c1ccc(OCC(=O)Nc2ccc(OC)cc2)c(OC)c1 | 32* | 17 | -25 | 51* | 21
Cn1c(O)c(/C=C2\C=Nc3ccccc32)sc1=Nc1ccc(C(=O)O)cc1 | -6 | 1 | 0 | -2 | 1
O=C(/C=C/c1ccccc1)NC(=S)Nc1ccc(N2CCOCC2)cc1 | 4 | 6 | -7 | 54* | 10
COc1ccccc1NC(=O)N1CCc2[nH]c3ccc(F)cc3c2C1 | 6 | 43* | 1 | -10 | 4
CCCCn1nnnc1C1(C)CCC(=O)N1CCc1ccc(OC)c(OC)c1 (configuration not stated) | 2 | 3 | 2 | 15 | 1
SMILES | CHRM4 antagonist | TAAR1 ag | M4 PAM | TAAR1 antag | M4 ag
Cc1ccc2nc(N(CCCN(C)C)C(=O)COc3ccc(Cl)cc3)sc2c1 | 16 | 45* | -15 | 10 | 38*
COc1ccc(/C=C2\Sc3ccc(C(=O)N4CCN(Cc5ccccc5)CC4)cc3N(C)C2=O)cc1OC | 22 | 4 | -13 | 59* | 27
Cc1c(NC(=O)CSc2nnc(-c3ccccc3F)o2)c(=O)n(-c2ccccc2)n1C | 3 | 3 | -4 | -9 | 3
COc1ccc(CN(C)C(=O)c2cc(-c3ccccc3)nc3ccc(C)cc23)c(OC)c1 | 31* | 5 | -9 | 45 | 14
O=C(CSc1nc2ncc(Br)cc2[nH]1)c1ccc([N+](=O)[O-])cc1 | -9 | 0 | 0 | -2 | 1
O=C(Nc1c(-c2ccccc2)[nH][nH]c1=O)c1cccs1 | 3 | 0 | 6 | -8 | 1
O=C1NC(c2ccc(Br)cc2)c2c(-c3ccccc3)n[nH]c21 (configuration not stated) | . | -1 | . | -8 | .
CC(C)(C)c1ccc(S(=O)(=O)Nc2ccc(Cc3ccncc3)cc2)cc1 | 16 | 46* | -32 | 39 | 16
O=C(NCCc1ccc(Cl)cc1)C1CCCN(c2ncnc3c2nc2n3CCCCC2)C1 (configuration not stated) | -9 | 0 | 0 | -4 | 2
Cc1ccc2nc(-c3ccc(N)cc3)sc2c1 | 2 | 0 | 13* | 0 | 1
Cc1cccc2c(Cl)cc(=O)[nH]c12 | . | 7 | . | -6 | .
COc1cc([N+](=O)[O-])c2nc(C(=O)O)ccc2c1 | 1 | 0 | 1 | -4 | 0
O=C(NC1CCCCC1)c1cc(-c2cccs2)on1 | -4 | 40* | -5 | -10 | 1
Cc1ccc(C(O)c2ncc(-c3ccc4ccccc4c3)[nH]2)cc1F (configuration not stated) | -9 | -1 | 5 | -10 | 4
CCc1nnc(NC(=O)CCN2C(=O)/C(=C/c3cc(OC)c(OC)c(OC)c3)SC2=S)s1 | -28 | -2 | 15* | -7 | 2
COc1cc(CNCCc2ccccc2)ccc1OCC(=O)NC(C)(C)C | 6 | 67* | -3 | -1 | 1
Cc1cc(Br)c2nc(-c3ccc(Cl)cc3)c(Cc3cccc(Cl)c3)n2c1 | . | 1 | . | -7 | .
O=C(Nc1cccc(C(F)(F)F)c1)C1Cc2c(-c3ccccc3)ccnc2O1 (configuration not stated) | 0 | 1 | -4 | 9 | 6
COc1ccccc1N1CCN(C(=O)CSc2nc(N)cc(=O)[nH]2)CC1 | -12 | 1 | 4 | -5 | -1
O=C(COC(=O)c1ccc(O)cc1)Nc1cc(S(=O)(=O)N2CCOCC2)ccc1N1CCOCC1 | . | 7 | . | 13 | .
COc1ccc(CCN2C(=O)CC(Sc3ncccc3C(=O)O)C2=O)cc1OC (configuration not stated) | -14 | 2 | 32* | 3 | 0
CCOC(=O)c1oc2ccccc2c1NC(=O)c1cccc(OC)c1OC | 12 | 4 | -2 | 49* | 8
O=C(NCc1ccccc1)[C@H]1CCCN1C(=O)[C@H]1CCCN1C(=O)C1CCCCC1 | . | -1 | . | 7 | .
C[C@H](O)[C@@H]1C(=O)N2CCc3c([nH]c4c(-c5ccccc5)cccc34)[C@@H]2C[C@@H]1N(C)C(=O)c1ccco1 | . | 15 | . | 47 | .
O=C(Cn1ncc2ccccc21)N1CCN(c2cccc(C(F)(F)F)c2)CC1 | 4 | 44* | -2 | 9 | 4

Screening data (PubChem BioAssay)
